Our source for the IC50 values is PMC9169238 (RSC Advances, 2022).

The IC50 is the concentration at which inhibition is half-maximal.

Format in all cases: cell-based
Assay [1] has as its system A549 – Homo sapiens lung carcinoma. As to the kind of experiment: MTT cytotoxicity assay, A549. The settings on record: A549, 24 h, read-out: IC50 values (μM) A549. The method, boiled down:
(§1)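 Test compound at 1 to 100 μM for 24 h. MTT (0.5 mg mL−1) added for 3 h, formazan dissolved in DMSO, absorbance read. Run in triplicate; IC50 calculated.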
(In general: Formazan colour is commonly taken as a measure of viable cells.)

In assay [2] the test system is CHO-K1 – Cricetulus griseus chinese hamster ovary cells. The experiment in a line: MTT cytotoxicity assay, non-cancerous CHO-K1. Conditions: CHO-K1, 24 h, read-out: IC50 values (μM) CHO.
Assay [3] deals with B16-F10 – Mus musculus mouse skin melanoma. As to the kind of experiment: MTT cytotoxicity assay, B16-F10. Conditions: B16-F10, 24 h, read-out: IC50 values (μM) B16-F10. In short, it runs like this:
as §1

Assay [4] relates to Hep G2 – Homo sapiens hepatocellular carcinoma. As to the kind of experiment: MTT cytotoxicity assay, HepG2. The settings on record: HepG2, 24 h, read-out: IC50 values (μM) HEPG2. The method, boiled down:
as §1

Assay [5] has as its system DU145 – Homo sapiens prostrate carcinoma. As to the kind of experiment: MTT cytotoxicity assay, DU145. The settings on record: DU-145, 24 h, read-out: IC50 values (μM) DU145. The method, boiled down:
as §1

`O=C(Nc1ccc(Br)cc1)c1ccccc1-n1c(=O)[nH]c2ccc(F)cc2c1=O` [Compound 3l, N-(4-Bromophenyl)-2-(6-fluoro-2,4-dioxo-1,2-dihydroquinazolin-3(4H)-yl)benzamide]: the IC50 in assay [1] was determined as 17.4 ± 0.18 µM; in assay [2] it was 51.5 ± 2.74 µM; in assay [3], 28.5 ± 0.31 µM; in assay [4], 7.77 ± 0.02 µM; in assay [5] it was 12.63 ± 0.08 µM.
In the case of `Cc1ccc(NC(=O)c2ccccc2-n2c(=O)[nH]c3ccccc3c2=O)cc1` [Compound 3c, 2-(2,4-dioxo-1,2-dihydroquinazolin-3(4H)-yl)-N-(p-tolyl)benzamide], the IC50 in assay [1] was determined as 15.2 ± 0.7 µM; in assay [3], 17.9 ± 0.17 µM; in assay [4] it was 5.33 ± 0.12 µM; in assay [5], 11.49 ± 0.04 µM.
For the compound `COc1cccc2c1C(=O)c1c(O)c3c(c(O)c1C2=O)C[C@@](O)(C(=O)CO)C[C@@H]3O[C@H]1C[C@H](N)[C@H](O)[C@H](C)O1` [Doxorubicin, doxorubicin, reference compound], the IC50 in assay [1] came to 0.55 ± 0.16 µM; in assay [3], 0.7 ± 0.56 µM; in assay [4], 0.72 ± 0.012 µM; in assay [5] it was 0.363 ± 0.01 µM.
For `CCNC(=O)c1ccccc1-n1c(=O)[nH]c2ccc(Cl)cc2c1=O` [Compound 3p, 2-(6-Chloro-2,4-dioxo-1,2-dihydroquinazolin-3(4H)-yl)-N-ethylbenzamide] the same measures were 22.8 ± 0.71 µM, 31.67 ± 0.14 µM, 33.9 ± 0.71 µM and 13.02 ± 0.03 µM.
`O=C(Nc1ccc(F)cc1)c1ccccc1-n1c(=O)[nH]c2ccc(Cl)cc2c1=O` [Compound 3o, 2-(6-Chloro-2,4-dioxo-1,2-dihydroquinazolin-3(4H)-yl)-N-(4-fluorophenyl)benzamide]: the IC50 in assay [1] was determined as 26.3 ± 1.03 µM; in assay [2] it was 74.5 ± 9.44 µM; in assay [3], 16.03 ± 0.06 µM; in assay [4], 3.02 ± 0.06 µM; in assay [5] it was 5.17 ± 0.07 µM.
In the case of `O=c1[nH]cc(F)c(=O)[nH]1` [Compound 5FU, 5-fluorouracil, reference compound], the IC50 amounted to 29.6 ± 1.64 µM in assay [1], 7.55 ± 0.01 µM in assay [3], 23 ± 0.27 µM in assay [4] and 16.32 ± 0.02 µM in assay [5].
In the same order, the values of `COc1ccc(NC(=O)c2ccccc2-n2c(=O)[nH]c3ccccc3c2=O)cc1` [Compound 3b, 2-(2,4-dioxo-1,2-dihydroquinazolin-3(4H)-yl)-N-(4-methoxyphenyl)benzamide] are 19.5 ± 0.25 µM, 24.8 ± 0.7 µM, 23.3 ± 0.52 µM and 11.56 ± 0.06 µM.
In the same order, the values of `COc1ccc(NC(=O)c2ccccc2-n2c(=O)[nH]c3ccc(F)cc3c2=O)cc1` [Compound 3j, 2-(6-Fluoro-2,4-dioxo-1,2-dihydroquinazolin-3(4H)-yl)-N-(4-methoxyphenyl)benzamide] are 30.4 ± 1.35 µM, 34.3 ± 1.55 µM, 8.74 ± 0.34 µM and 12.3 ± 0.17 µM.
As to `O=C(Nc1ccc(Br)cc1)c1ccccc1-n1c(=O)[nH]c2ccccc2c1=O` [Compound 3e, N-(4-Bromophenyl)-2-(2,4-dioxo-1,2-dihydroquinazolin-3(4H)-yl)benzamide], the IC50 in assay [1] was 11.7 ± 0.14 µM; in assay [2], 69.4 ± 5.17 µM; in assay [3], 14.67 ± 0.05 µM; in assay [4] it was 9.48 ± 0.05 µM; in assay [5] it was 12.05 ± 0.02 µM.
Take `CCNC(=O)c1ccccc1-n1c(=O)[nH]c2ccccc2c1=O` [Compound 3h, 2-(2,4-Dioxo-1,2-dihydroquinazolin-3(4H)-yl)-N-ethylbenzamide]: the IC50 was found to be 34.8 ± 4.65 µM in assay [1]; 94.2 ± 2.44 µM in assay [2]; 27.1 ± 0.68 µM in assay [3]; 16.7 ± 1.72 µM in assay [4]; 10.44 ± 0.02 µM in assay [5].
Take `O=C(Nc1ccccc1)c1ccccc1-n1c(=O)[nH]c2ccc([N+](=O)[O-])cc2c1=O` [Compound 3r, 2-(6-Nitro-2,4-dioxo-1,2-dihydroquinazolin-3(4H)-yl)-N-phenylbenzamide]: the IC50 in assay [1] turned out to be 16.7 ± 0.3 µM; in assay [3] it was 33.13 ± 0.12 µM; in assay [4] it was 16 ± 0.51 µM; in assay [5] it was 15.59 ± 0.07 µM.
In the same order, the values of `O=C(Nc1ccccc1)c1ccccc1-n1c(=O)[nH]c2ccccc2c1=O` [Compound 3a, 2-(2,4-dioxo-1,2-dihydroquinazolin-3(4H)-yl)-N-phenylbenzamide] are 29.4 ± 0.45 µM, 39.51 ± 0.13 µM, 8.73 ± 0.02 µM and 14.83 ± 0.13 µM.
In the same order, the values of `O=C(Nc1ccc(F)cc1)c1ccccc1-n1c(=O)[nH]c2ccc(F)cc2c1=O` [Compound 3k, 2-(6-Fluoro-2,4-dioxo-1,2-dihydroquinazolin-3(4H)-yl)-N-(4-fluorophenyl)benzamide] are 17.2 ± 0.41 µM, 30 ± 0.42 µM, 28.7 ± 0.92 µM and 11.59 ± 0.06 µM.
In the case of `CCNC(=O)c1ccccc1-n1c(=O)[nH]c2ccc(F)cc2c1=O` [Compound 3m, N-Ethyl-2-(6-fluoro-2,4-dioxo-1,2-dihydroquinazolin-3(4H)-yl)benzamide], the half-maximal inhibitory concentration (IC50) in assay [1] amounted to 26.3 ± 1.32 µM; in assay [2] it was 88 ± 3.56 µM; in assay [3], 41.4 ± 0.81 µM; in assay [4] it was 20.2 ± 0.31 µM; in assay [5] it was 19.39 ± 0.14 µM.
For `O=C(Nc1ccccc1)c1ccccc1-n1c(=O)[nH]c2ccc(Cl)cc2c1=O` [Compound 3n, 2-(6-Chloro-2,4-dioxo-1,2-dihydroquinazolin-3(4H)-yl)-N-phenylbenzamide] the same measures were 14.7 ± 0.18 µM, 73.9 ± 2.81 µM, 14.83 ± 0.01 µM, 12.3 ± 0.26 µM and 10.4 ± 0.13 µM.
As for `CCCCNC(=O)c1cc(Cl)ccc1-n1c(=O)[nH]c2ccc(Cl)cc2c1=O` [Compound 3q, N-Butyl-5-chloro-2-(6-chloro-2,4-dioxo-1,2-dihydroquinazolin-3(4H)-yl)benzamide], the IC50 in assay [1] stood at 28.7 ± 1.38 µM; in assay [3], 36.46 ± 0.1 µM; in assay [4], 8.51 ± 0.2 µM; in assay [5], 9.37 ± 0.03 µM.
In the case of `CCCCNC(=O)c1cc(Cl)ccc1-n1c(=O)[nH]c2ccccc2c1=O` [Compound 3g, N-Butyl-5-chloro-2-(2,4-dioxo-1,2-dihydroquinazolin-3(4H)-yl)benzamide], the IC50 in assay [1] was found to be 30.4 ± 5.52 µM; in assay [3], 20.5 ± 0.91 µM; in assay [4], 15.3 ± 0.78 µM; in assay [5], 18.65 ± 0.08 µM.
